From ChEMBL document CHEMBL5678805, “Intermittent administration of MEK inhibitor GDC-0973 plus PI3K inhibitor GDC-0941 triggers robust apoptosis and tumor growth inhibition” (Cancer Res, 2012)
Calls of active or inactive are those of the source. The calls are words filed in the database; no cut-off is given here.

Legend:
[1] = target: Serine/threonine-protein kinase pim-3 (Homo sapiens, UniProt Q86V86); test: Inhibition of PIM3 (unknown origin)
DLD-1 [2] = test: Antitumor activity against human DLD-1 cells xenografted in mouse assessed as tumor growth inhibition at 3 mg/kg, po administered once a day for 21 days; format: functional; settings: DLD-1, 504 h, time 21 day, read-out: TGI
Procedure, shortened: (§1)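 Human tumor xenografts in mice. Drugs given orally, as single agents or combined with the PI3K inhibitor. Schedules were daily (QD) or every third day (Q3D) over 21 days. Tumor volume was measured by caliper as (L×W×W)/2. %TGI = 100×[1 − AUC(treatment/d)/AUC(vehicle/d)] from fitted growth curves, with group means. Tumor lysates were immunoblotted for pS6.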

[3] = Antitumor activity against human A375.X1 cells xenografted in mouse assessed as reduction in ERK phosphorylation at 10 mg/kg, po administered for 3 days and measured at 2 to 24 hrs by Western blot analysis; format: functional; design: scale not given: the % may be the effect or the level left; settings: time 74-96 hrs
Procedure, shortened: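 A375.X1 xenograft mice were dosed orally at 1, 3, 5 or 10 mg/kg once daily for 3 days. Tumors were collected 2, 8 and 24 h after the last dose, pulverized frozen and resolved by 4–12% SDS-PAGE. p-ERK1/2 and t-ERK1/2 were measured by Western blot and quantified by band intensity, relative to vehicle-treated mice (0 h).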

[4] = target: Hepatocyte growth factor receptor (Homo sapiens, UniProt P08581); test: Inhibition of Met (unknown origin)
Hepatocyte growth factor receptor, sequence (P08581 whole entry): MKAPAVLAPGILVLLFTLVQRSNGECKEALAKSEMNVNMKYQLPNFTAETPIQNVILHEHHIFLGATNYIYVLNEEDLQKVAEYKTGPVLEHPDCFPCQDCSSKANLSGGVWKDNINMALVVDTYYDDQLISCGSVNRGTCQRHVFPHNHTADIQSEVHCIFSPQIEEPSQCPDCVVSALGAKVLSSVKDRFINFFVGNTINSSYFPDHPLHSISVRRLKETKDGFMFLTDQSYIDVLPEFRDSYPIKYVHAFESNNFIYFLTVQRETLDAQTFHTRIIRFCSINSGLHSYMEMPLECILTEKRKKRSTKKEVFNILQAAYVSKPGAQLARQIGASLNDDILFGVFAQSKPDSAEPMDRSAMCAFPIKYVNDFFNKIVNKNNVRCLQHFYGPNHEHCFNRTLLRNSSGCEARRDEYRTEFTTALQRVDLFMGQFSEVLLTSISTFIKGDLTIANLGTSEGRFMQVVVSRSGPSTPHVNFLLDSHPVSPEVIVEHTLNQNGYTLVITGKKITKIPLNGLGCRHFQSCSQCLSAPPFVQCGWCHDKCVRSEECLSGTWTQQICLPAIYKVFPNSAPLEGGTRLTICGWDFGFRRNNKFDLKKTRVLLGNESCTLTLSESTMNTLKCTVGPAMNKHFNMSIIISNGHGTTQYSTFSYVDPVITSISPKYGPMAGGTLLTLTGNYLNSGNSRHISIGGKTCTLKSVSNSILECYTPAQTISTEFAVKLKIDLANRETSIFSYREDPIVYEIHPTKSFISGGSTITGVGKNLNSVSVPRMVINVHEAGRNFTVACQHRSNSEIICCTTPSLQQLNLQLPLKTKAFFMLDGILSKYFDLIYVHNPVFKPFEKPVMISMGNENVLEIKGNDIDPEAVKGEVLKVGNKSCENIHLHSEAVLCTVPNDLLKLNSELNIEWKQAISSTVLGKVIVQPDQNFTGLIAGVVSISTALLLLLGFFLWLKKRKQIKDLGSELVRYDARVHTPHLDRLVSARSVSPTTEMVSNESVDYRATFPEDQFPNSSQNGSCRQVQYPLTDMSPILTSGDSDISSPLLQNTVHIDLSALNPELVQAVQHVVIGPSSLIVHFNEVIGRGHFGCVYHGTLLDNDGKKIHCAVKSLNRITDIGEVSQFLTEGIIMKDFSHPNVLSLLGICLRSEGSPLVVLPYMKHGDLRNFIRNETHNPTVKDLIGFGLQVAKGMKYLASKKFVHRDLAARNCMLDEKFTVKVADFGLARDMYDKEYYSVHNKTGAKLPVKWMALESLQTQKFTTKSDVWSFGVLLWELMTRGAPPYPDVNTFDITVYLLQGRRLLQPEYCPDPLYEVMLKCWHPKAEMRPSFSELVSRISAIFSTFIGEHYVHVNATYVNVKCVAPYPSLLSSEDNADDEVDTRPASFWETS

DLD-1 [5] = test: Antitumor activity against human DLD-1 cells xenografted in mouse assessed as tumor growth inhibition at 3 mg/kg, po administered once a day for 21 days in presence of 4-(2-(1H-indazol-4-yl)-6-((4-(methylsulfonyl)piperazin-1-yl)methyl)thieno[3,2-d]pyrimidin-4-yl)morpholine; format: functional; settings: DLD-1, 504 h, time 21 day, read-out: TGI; procedure, shortened: as §1
A549 = test: Antitumor activity against human A549 cells harboring KRAS G12S/LKB1Q37/SMARCA4 Q729/CDKN2A mutant xenografted in mouse assessed as tumor growth inhibition at 5 mg/kg, po; format: functional; settings: read-out: TGI
Procedure, shortened: (§2)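 Single-agent dose ranging in human tumor xenograft mice at 2.5, 5 or 10 mg/kg oral. Tumor volume was measured by caliper as (L×W×W)/2. %TGI = 100×[1 − AUC(treatment/d)/AUC(vehicle/d)] from the fitted growth curve per dose group, relative to vehicle.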

888-mel [6] = test: Inhibition of PI3K/MEK signaling pathway in human 888-mel cells assessed as decrease in AKT phosphorylation by incubated for 24 hrs by Western blot analysis; format: cell-based
A2058 [7] = test: Antitumor activity against human A2058 cells xenografted in mouse assessed as decrease in pS6 level at 5 mg/kg, po administered for 4 days and measured after 2 hrs in presence of 4-(2-(1H-indazol-4-yl)-6-((4-(methylsulfonyl)piperazin-1-yl)methyl)thieno[3,2-d]pyrimidin-4-yl)morpholine; format: functional, organism-based; settings: time 98.0 hrs
[8] = target: Mitogen-activated protein kinase kinase kinase 9 (Homo sapiens, UniProt P80192); test: Inhibition of MLK1 (unknown origin)
Mitogen-activated protein kinase kinase kinase 9, sequence (P80192 whole entry): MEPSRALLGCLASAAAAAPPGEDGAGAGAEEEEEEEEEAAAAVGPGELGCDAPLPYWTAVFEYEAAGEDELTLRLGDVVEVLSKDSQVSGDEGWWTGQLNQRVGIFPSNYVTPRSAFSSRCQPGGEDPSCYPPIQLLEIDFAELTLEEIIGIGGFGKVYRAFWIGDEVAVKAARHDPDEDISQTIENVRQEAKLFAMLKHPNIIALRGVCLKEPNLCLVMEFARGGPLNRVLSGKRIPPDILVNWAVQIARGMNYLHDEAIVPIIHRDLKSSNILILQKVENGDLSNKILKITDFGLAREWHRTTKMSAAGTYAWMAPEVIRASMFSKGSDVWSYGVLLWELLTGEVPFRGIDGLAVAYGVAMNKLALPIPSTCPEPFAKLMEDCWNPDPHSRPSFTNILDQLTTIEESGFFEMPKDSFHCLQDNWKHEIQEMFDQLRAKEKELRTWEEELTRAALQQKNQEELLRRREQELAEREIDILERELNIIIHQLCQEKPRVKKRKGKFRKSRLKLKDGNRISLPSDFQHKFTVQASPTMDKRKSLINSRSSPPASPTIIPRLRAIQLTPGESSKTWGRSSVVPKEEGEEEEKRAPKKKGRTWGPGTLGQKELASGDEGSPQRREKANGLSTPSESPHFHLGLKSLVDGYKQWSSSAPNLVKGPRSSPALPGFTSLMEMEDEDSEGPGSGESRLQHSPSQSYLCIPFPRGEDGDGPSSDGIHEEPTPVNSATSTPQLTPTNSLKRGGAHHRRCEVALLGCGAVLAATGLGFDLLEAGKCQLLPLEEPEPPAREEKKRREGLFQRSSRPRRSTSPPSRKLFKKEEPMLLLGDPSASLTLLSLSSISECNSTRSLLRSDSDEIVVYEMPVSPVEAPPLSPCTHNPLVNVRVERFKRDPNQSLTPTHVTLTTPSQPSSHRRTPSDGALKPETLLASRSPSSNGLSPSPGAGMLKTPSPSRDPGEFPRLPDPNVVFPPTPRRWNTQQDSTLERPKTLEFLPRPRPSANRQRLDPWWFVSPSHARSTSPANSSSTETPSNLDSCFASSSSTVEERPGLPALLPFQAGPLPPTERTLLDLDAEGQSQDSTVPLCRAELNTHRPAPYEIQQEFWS

[9] = target: Calcium/calmodulin-dependent protein kinase type 1 (Homo sapiens, UniProt Q14012); test: Inhibition of CaMK1 (unknown origin)
[10] = target: Macrophage colony-stimulating factor 1 receptor (Homo sapiens, UniProt P07333); test: Inhibition of Fms (unknown origin)
DU-145 = test: Antitumor activity against human DU-145 cells harboring KRAS G12V/LKB1 K178/TP53 P223L/V274F/CDKN2A/MLH1/SMARCA4/ NF1 P2472H/RB1K715 mutant xenografted in mouse assessed as tumor growth inhibition at 10 mg/kg, po; format: functional; settings: read-out: TGI; procedure, shortened: as §2
NCI-H2122 [11] = test: Antitumor activity against human NCI-H2122 cells xenografted in mouse assessed as tumor growth inhibition at 5 mg/kg, po administered once a day for 21 days; format: functional; settings: NCI-H2122, 504 h, read-out: TGI, time 21 day
Procedure, shortened: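 Mice bearing NCI-H2122 xenografts were given MEK inhibitor, PI3K inhibitor, or both, orally once daily for 21 consecutive days at the doses labeled. Caliper tumor volumes were calculated as (L×W×W)/2. %TGI was derived from the AUC of the fitted growth curve per day relative to vehicle.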

NCI-H2122 [12] = test: Antitumor activity against human NCI-H2122 cells harboring KRAS […]/LKB1 P281/TP53Q61L/C176Fl/CDKN2A mutant xenografted in mouse assessed as tumor growth inhibition at 5 mg/kg, po; format: functional; settings: read-out: TGI
Procedure, shortened: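 NCI-H2122 (KRAS G12C) NSCLC xenografts in mice were dosed orally once daily for 21 consecutive days. Tumor volume was measured with calipers as (L×W×W)/2, and body weight was tracked. %TGI was derived from the area under the fitted growth curve per day versus vehicle. Group means with SEM were reported.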

Angiopoietin-1 receptor = Angiopoietin-1 receptor (Homo sapiens, UniProt Q02763); test: Inhibition of Tie-2 (unknown origin)
Angiopoietin-1 receptor, sequence (Q02763 whole entry): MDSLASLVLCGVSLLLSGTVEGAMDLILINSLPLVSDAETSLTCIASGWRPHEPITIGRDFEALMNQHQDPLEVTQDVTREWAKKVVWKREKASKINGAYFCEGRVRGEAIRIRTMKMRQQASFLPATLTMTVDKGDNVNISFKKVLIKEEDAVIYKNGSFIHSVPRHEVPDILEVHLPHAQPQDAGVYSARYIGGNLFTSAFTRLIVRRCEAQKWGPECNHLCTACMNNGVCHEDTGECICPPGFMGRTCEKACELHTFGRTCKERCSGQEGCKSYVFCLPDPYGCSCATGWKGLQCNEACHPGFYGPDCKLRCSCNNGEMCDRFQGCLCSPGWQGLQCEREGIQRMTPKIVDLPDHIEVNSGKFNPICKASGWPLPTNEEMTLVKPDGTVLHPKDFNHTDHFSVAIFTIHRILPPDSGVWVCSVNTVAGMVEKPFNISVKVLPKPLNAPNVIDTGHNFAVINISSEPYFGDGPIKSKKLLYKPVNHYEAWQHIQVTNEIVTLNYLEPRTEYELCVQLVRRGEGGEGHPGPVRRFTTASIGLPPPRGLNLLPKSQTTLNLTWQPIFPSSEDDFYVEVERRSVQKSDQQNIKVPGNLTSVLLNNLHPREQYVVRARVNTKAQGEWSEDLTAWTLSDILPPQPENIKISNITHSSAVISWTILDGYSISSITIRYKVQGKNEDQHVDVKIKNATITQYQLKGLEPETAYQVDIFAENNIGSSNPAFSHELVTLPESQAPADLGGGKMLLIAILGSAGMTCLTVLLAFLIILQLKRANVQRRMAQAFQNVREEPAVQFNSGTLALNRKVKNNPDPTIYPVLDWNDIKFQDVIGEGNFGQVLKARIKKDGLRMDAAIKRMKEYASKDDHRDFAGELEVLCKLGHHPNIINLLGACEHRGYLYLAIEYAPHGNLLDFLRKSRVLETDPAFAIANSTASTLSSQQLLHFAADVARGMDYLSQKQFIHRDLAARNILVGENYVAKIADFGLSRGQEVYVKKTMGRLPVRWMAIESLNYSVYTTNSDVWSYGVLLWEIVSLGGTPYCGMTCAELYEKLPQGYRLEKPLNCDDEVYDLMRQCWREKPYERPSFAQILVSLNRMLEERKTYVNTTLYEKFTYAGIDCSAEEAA

Misshapen-like kinase 1 = Misshapen-like kinase 1 (Homo sapiens, UniProt Q8N4C8); test: Inhibition of MINK (unknown origin)
A2058 [13] = test: Antitumor activity against human A2058 cells harboring BRAF V600E/PTEN deletion mutant xenografted in mouse assessed as suppression of ERK phosphorylation at 15 mg/kg, po administered every third day for 21 days and measured after 8 hrs post dose by western blot analysis; format: functional, organism-based; settings: time 512.0 hrs
888-mel [14] = test: Inhibition of ERK phosphorylation in human 888-mel cells incubated for 24 hrs by immunoblotting analysis; format: cell-based
A2058 [15] = test: Antiproliferative activity against human A2058 cells harboring BRAF V600E mutant assessed as reduction in cell viability incubated for 96 hrs in presence of 4-(2-(1H-indazol-4-yl)-6-((4-(methylsulfonyl)piperazin-1-yl)methyl)thieno[3,2-d]pyrimidin-4-yl)morpholine; format: functional, cell-based
A2058 [16] = test: Antiproliferative activity against human A2058 cells assessed reduction in cell viability incubated for 4 days in presence of 4-(2-(1H-indazol-4-yl)-6-((4-(methylsulfonyl)piperazin-1-yl)methyl)thieno[3,2-d]pyrimidin-4-yl)morpholine by celltiter-glo assay; format: functional; settings: time 4 day
Procedure, shortened: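 4-day CellTiter-Glo viability read-out on melanoma lines, cells exposed to increasing concentrations of each inhibitor alone and in combination.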

[17] = target: Serine/threonine-protein kinase B-raf (Homo sapiens, UniProt P15056); test: Inhibition of BRAF (unknown origin)
FaDu = test: Antitumor activity against human FaDu cells harboring SMAD4 del/TP53 R248L/CDKN2A mutant xenografted in mouse assessed as tumor growth inhibition at 5 mg/kg, po; format: functional; settings: read-out: TGI; procedure, shortened: as §2
[18] = Antitumor activity against human A375.X1 cells harboring BRAF V600E/CDKN2A E61 mutant xenografted in mouse assessed as tumor growth inhibition at 2.5 mg/kg, po; format: functional; settings: A375.X1, read-out: TGI; procedure, shortened: as §2
[19] = Antitumor activity against human A2058-X1 cells harboring BRAF V600E/PTEN L112Q/V175/TP53 V274F mutant xenografted in mouse assessed as tumor growth inhibition at 5 mg/kg, po; format: functional; settings: A2058-X1, read-out: TGI; procedure, shortened: as §2
[20] = target: Mast/stem cell growth factor receptor Kit (Homo sapiens, UniProt P10721); test: Inhibition of Kit (unknown origin)
Mast/stem cell growth factor receptor Kit, sequence (P10721 whole entry): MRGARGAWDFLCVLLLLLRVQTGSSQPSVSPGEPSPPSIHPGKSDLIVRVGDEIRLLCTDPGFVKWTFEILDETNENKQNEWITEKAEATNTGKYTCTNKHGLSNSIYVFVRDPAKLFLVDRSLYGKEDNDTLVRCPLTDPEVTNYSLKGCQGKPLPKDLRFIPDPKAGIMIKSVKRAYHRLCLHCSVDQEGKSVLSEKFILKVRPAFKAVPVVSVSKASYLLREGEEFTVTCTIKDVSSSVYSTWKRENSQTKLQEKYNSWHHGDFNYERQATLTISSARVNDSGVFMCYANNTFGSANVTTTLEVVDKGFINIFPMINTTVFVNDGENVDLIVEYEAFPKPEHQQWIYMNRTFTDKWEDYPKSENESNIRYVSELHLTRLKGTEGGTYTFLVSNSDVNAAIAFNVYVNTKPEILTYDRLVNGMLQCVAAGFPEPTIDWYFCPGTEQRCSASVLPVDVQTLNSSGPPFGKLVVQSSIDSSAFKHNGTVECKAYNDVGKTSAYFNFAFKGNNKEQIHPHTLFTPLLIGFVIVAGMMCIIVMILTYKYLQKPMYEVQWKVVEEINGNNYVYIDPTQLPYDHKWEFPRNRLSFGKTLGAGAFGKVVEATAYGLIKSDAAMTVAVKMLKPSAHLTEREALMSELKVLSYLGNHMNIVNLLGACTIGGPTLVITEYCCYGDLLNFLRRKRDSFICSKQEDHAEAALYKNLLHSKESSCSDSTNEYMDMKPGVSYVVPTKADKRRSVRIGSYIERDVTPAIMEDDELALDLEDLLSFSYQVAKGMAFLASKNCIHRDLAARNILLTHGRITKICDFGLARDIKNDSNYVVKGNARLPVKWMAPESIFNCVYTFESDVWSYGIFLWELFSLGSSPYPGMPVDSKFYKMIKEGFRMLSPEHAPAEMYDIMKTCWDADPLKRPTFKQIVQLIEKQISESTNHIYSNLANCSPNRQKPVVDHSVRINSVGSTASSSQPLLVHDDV

Calu-6 = test: Antitumor activity against human Calu-6 cells harboring KRAS Q61K and TP53 R196 mutant xenografted in mouse assessed as tumor growth inhibition at 5 mg/kg, po; format: functional; settings: read-out: TGI; procedure, shortened: as §2

IC50 [1]: > 10 µM
IC50 [4]: > 10 µM
IC50 [8]: > 10 µM
IC50 [9]: > 10 µM
IC50 [10]: > 10 µM
IC50 (Angiopoietin-1 receptor): > 10 µM
IC50 (Misshapen-like kinase 1): > 10 µM
IC50 [17]: > 10 µM
IC50 [20]: > 10 µM
Compound: O=C(c1ccc(F)c(F)c1Nc1ccc(I)cc1F)N1CC(O)([C@@H]2CCCCN2)C1 [COBIMETINIB]
inhibition in vivo at 3 mg/kg (DLD-1 [2]): 47%
Activity [3]: 75%
inhibition in vivo at 3 mg/kg (DLD-1 [5]): 88%
inhibition in vivo at 5 mg/kg (A549): 51.4%
inhibition (888-mel [6]): Active
Activity (A2058 [7]): Active
inhibition in vivo at 10 mg/kg (DU-145): 77%
inhibition in vivo at 5 mg/kg (NCI-H2122 [11]): 49%
inhibition in vivo at 5 mg/kg (NCI-H2122 [12]): 49%
Activity (A2058 [13]): Active
inhibition (888-mel [14]): Active
Activity (A2058 [15]): inactive
Activity (A2058 [16]): 60%
inhibition in vivo at 5 mg/kg (FaDu): 94%
inhibition in vivo at 2.5 mg/kg [18]: 97.5%
inhibition in vivo at 5 mg/kg [19]: 45%
inhibition in vivo at 5 mg/kg (Calu-6): 80%
